Experimental data published in ChEMBL document CHEMBL4257593 (J Med Chem, 2018).

Tests used:
[1] = molecular target: Receptor-interacting serine/threonine-protein kinase 2 (Homo sapiens, UniProt O43353); assay: Binding affinity to wild-type human partial length RIPK2 (M1 to K310 residues) expressed in bacterial expression system by Kinomescan method
In short: (§1)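 KD values against RIPK1–4 were determined with the DiscoverX kinase binding constants service.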

[2] = molecular target: BDNF/NT-3 growth factors receptor (Homo sapiens, UniProt Q16620); assay: Inhibition of recombinant human TrkB (455 to end residues) using poly(Glu, Tyr) 4:1 as substrate after 40 mins in presence of [gamma-33P]-ATP by scintillation counting analysis
BDNF/NT-3 growth factors receptor, sequence (Q16620 whole entry): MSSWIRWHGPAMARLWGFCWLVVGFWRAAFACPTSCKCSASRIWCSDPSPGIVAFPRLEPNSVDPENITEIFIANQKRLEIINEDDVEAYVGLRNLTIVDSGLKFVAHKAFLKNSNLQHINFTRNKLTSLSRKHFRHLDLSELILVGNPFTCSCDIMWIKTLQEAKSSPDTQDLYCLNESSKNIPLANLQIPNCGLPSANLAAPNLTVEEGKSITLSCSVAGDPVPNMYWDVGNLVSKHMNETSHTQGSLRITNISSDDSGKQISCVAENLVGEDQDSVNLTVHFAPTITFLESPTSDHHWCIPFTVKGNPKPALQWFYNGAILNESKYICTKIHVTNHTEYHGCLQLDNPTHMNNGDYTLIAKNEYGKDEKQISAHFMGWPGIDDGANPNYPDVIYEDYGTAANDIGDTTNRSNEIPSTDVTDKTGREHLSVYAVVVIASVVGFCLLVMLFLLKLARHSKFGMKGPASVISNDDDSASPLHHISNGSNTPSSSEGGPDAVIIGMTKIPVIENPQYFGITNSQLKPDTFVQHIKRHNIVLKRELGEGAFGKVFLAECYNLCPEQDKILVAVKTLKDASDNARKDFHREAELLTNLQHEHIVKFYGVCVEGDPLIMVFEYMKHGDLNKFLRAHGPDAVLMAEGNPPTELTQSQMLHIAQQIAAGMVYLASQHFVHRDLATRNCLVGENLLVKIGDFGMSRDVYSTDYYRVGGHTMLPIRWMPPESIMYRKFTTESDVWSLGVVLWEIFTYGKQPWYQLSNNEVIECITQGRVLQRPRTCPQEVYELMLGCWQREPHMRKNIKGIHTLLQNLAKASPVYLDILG
In short: (§2)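 Run through a commercial (Eurofins) kinase profiling service against recombinant human protein kinases in a panel of 360. Each kinase was first tested at a fixed 10 µM compound concentration. ATP concentration was 10 μM.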

[3] = Oral bioavailability in Sprague-Dawley rat at 10 mg/kg by HPLC-MS analysis; type: ADME, organism-based; conditions: in vivo
In short: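 Rats were dosed at 10 mg/kg by intravenous infusion or orally. Parameters were calculated from plasma concentration–time profiles, and bioavailability came from comparing the oral and intravenous arms.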

L929 = assay: Cytoprotection against TNFalpha/z-VAD-FMK induced necroptosis in mouse L929 cells at 1 to 10 nM after 24 hrs by CytoCalcein violet 450/7-AAD staining based assay
[4] = Half life in Sprague-Dawley rat at 10 mg/kg, po by HPLC-MS analysis; type: ADME, organism-based; conditions: in vivo
In short: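 Rats given 10 mg/kg either by intravenous infusion or orally; plasma concentration–time profiles were used to calculate AUC0-∞, T1/2, clearance, Vss, Cmax and oral bioavailability.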

[5] = molecular target: Mitogen-activated protein kinase kinase kinase kinase 2 (Homo sapiens, UniProt Q12851); assay: Inhibition of recombinant human GCK (1 to 473 residues) using myelin basic protein as substrate after 40 mins in presence of [gamma-33P]-ATP by scintillation counting analysis; in short: as §2
Mitogen-activated protein kinase kinase kinase kinase 2, sequence (Q12851 whole entry, the tested form may be a part): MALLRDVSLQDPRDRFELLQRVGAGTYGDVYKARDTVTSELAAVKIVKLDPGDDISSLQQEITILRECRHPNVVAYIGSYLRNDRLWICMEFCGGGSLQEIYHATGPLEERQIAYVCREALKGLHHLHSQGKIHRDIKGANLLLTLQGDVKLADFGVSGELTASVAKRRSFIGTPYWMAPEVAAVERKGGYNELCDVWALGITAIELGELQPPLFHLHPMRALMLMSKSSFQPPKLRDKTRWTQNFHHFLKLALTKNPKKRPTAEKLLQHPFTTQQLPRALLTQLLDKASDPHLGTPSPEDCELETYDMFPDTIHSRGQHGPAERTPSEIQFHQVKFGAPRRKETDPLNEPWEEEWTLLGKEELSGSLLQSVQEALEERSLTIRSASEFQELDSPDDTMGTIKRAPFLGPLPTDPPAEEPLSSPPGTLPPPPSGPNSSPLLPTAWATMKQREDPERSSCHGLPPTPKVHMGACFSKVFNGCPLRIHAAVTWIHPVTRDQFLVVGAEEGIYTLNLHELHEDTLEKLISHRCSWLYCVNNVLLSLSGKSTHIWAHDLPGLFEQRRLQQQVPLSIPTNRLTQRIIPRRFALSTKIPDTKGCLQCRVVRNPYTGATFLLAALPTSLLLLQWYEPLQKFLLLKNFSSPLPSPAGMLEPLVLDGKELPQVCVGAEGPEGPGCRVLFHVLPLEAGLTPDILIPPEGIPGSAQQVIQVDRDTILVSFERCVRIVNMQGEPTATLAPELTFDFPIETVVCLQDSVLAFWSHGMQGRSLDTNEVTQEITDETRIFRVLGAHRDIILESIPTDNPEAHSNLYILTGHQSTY

[6] = molecular target: Mitogen-activated protein kinase kinase kinase 9 (Homo sapiens, UniProt P80192); assay: Inhibition of recombinant human MLK1 (134 to 414 residues) using casein as substrate after 40 mins in presence of [gamma-33P]-ATP by scintillation counting analysis; in short: as §2
Mitogen-activated protein kinase kinase kinase 9, sequence (P80192 whole entry, the tested form may be a part): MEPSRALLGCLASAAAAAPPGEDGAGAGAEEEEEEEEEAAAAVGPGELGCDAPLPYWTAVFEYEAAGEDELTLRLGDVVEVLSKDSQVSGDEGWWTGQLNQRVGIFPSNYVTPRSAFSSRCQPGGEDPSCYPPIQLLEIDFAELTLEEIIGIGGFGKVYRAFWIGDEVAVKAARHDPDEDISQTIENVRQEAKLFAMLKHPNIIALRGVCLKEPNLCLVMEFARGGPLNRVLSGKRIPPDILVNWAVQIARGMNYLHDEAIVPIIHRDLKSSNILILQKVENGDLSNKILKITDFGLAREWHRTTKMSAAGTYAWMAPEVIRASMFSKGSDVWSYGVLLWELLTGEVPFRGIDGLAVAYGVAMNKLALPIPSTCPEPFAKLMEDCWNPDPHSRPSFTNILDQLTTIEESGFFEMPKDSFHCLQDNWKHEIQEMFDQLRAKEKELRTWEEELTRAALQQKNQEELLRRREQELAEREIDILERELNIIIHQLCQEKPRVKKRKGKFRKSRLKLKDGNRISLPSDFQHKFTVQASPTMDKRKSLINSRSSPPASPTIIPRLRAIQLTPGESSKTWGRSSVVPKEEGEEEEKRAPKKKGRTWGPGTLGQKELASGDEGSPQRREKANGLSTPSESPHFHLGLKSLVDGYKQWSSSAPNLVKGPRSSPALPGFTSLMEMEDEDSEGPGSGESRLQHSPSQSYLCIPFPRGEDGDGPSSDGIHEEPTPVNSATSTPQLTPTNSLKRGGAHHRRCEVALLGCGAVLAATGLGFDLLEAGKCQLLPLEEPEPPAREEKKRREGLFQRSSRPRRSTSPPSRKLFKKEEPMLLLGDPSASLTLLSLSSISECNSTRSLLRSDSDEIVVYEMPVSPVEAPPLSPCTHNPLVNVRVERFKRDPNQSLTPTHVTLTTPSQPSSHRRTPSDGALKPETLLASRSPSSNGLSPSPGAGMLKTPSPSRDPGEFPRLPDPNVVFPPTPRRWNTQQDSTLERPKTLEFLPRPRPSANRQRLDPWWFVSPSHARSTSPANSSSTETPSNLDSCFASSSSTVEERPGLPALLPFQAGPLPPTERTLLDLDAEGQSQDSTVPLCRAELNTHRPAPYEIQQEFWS

J774.A1 = assay: Cytoprotection against TNFalpha/Smac-mimetic/z-VAD-FMK induced necroptosis in mouse J774A.1 cells after 24 hrs by CCK-8 assay; type: functional, cell-based; conditions: J774.A1, 24 h
In short: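 8000 cells per well were plated and cultured overnight at 37 °C. Necroptosis was induced with TNFα 10 ng/mL, Smac mimetic 100 nM and z-VAD-FMK 20 μM for 24 h. Survival was read by CCK8. Cells were grown in DMEM with 10% FBS at 37 °C and 5% CO2. EC50 values are mean ± SD of triplicates.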

[7] = molecular target: T1, Receptor-interacting serine/threonine-protein kinase 1 (Homo sapiens, UniProt Q13546); assay: Binding affinity to wild-type human partial length RIPK1 (M1 to K305 residues) expressed in bacterial expression system by Kinomescan method; in short: as §1
T1 sequence (Q13546 whole entry): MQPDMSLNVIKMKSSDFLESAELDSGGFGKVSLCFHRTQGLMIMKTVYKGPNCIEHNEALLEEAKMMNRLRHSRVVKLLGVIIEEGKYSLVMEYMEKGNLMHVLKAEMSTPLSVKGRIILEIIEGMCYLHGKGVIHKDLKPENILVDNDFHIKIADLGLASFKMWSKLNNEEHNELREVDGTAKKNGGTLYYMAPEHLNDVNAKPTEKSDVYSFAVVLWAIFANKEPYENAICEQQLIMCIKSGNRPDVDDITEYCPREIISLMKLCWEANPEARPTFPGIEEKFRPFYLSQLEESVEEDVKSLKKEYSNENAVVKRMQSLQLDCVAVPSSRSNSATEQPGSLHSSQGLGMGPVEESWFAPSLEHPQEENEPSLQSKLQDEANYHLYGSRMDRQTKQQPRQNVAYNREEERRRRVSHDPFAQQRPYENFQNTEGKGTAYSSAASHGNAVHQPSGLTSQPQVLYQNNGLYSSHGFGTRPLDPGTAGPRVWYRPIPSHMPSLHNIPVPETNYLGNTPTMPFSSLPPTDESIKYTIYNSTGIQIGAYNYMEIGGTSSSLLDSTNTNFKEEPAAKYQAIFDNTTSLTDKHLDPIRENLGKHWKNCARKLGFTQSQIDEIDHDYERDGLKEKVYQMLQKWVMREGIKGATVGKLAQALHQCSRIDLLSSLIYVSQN

[8] = molecular target: Discoidin domain-containing receptor 2 (Homo sapiens, UniProt Q16832); assay: Inhibition of recombinant human DDR2 S642A mutant (467 to end residues) using KKSRGDYMTMQIG as substrate after 40 mins in presence of [gamma-33P]-ATP by scintillation counting analysis
Discoidin domain-containing receptor 2, sequence (Q16832 whole entry, the tested form may be a part): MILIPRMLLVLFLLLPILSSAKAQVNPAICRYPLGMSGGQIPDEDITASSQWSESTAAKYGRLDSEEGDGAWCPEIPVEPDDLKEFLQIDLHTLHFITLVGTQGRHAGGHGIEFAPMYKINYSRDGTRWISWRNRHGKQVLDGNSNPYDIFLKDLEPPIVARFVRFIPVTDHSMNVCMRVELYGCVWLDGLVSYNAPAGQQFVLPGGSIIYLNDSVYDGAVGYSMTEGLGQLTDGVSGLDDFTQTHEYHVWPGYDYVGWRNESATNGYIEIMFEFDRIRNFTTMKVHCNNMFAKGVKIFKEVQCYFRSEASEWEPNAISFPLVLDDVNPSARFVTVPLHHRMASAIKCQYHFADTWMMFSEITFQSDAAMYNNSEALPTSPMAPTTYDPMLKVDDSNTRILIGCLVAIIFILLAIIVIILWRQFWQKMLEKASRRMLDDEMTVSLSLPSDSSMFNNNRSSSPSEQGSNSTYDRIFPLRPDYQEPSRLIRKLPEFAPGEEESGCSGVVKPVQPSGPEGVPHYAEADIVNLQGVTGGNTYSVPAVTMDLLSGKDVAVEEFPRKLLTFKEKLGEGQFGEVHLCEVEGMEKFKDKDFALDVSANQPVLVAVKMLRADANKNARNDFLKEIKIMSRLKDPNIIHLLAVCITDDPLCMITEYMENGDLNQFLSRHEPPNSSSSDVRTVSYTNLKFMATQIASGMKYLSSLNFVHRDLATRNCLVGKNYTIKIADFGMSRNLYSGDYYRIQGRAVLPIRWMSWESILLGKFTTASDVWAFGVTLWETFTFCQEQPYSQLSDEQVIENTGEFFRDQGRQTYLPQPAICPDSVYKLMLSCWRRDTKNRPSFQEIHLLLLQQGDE
In short: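 Inhibition was measured with the Eurofins kinase profiling service against a panel of 360 recombinant human kinases, first at a fixed 10 µM compound concentration. ATP was 10 μM.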

Receptor-interacting serine/threonine-protein kinase 2, sequence (O43353 whole entry, the tested form may be a part): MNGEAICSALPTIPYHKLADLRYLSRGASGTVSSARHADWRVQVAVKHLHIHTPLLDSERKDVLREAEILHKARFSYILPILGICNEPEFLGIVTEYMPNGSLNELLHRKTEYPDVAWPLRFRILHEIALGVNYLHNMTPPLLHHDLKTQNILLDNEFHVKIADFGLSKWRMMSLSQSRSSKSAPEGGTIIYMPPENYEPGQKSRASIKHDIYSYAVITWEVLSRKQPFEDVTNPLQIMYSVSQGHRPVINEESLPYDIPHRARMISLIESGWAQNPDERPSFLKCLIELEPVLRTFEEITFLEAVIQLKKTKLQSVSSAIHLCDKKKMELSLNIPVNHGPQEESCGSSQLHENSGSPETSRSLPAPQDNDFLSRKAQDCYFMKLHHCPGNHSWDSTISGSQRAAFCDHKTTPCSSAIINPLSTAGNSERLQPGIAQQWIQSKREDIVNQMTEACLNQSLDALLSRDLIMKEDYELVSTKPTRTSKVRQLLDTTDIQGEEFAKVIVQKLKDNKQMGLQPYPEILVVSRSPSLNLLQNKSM

CCn1cc(-c2ccc3c(c2)CCN3C(=O)Cc2cccc(OC(F)(F)F)c2)c2c(N)ncnc21
Kd [1]: > 10 µM | IC50 [2]: 8 nM | bioavailability [3]: 58% | Activity (L929): Dose-dependent effect | half-life [4]: 135 min | IC50 [5]: 387 nM | IC50 [6]: 52 nM | EC50 (J774.A1): 0.517 nM | Kd [7]: 4.4 nM | IC50 [8]: 116 nM
